Source: ChEMBL document CHEMBL3751842, “Novel triazolothiadiazines act as potent anticancer agents in liver cancer cells through Akt and ASK-1 proteins” (Bioorg Med Chem, 2016)
Calls of active or inactive are those of the source. No cut-off for these calls is given here.

Experiments:
[1] = Cytotoxicity against human HuH7 cells assessed as growth inhibition after 72 hrs by sulforhodamine B assay; assay type: functional, cell-based, Huh-7
Procedure, shortened: (§1)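 Cells were grown at 37°C, 5% CO2 in DMEM with 10% FBS. They were seeded at 1000–3000 cells/well, grown 24 h, then exposed to compound at 2.5–40 µM for 72 h. Cells were fixed in 10% TCA for 1 h at 4°C, stained with 0.4% SRB in 1% acetic acid for 10 min, and the dye solubilized in 10 mM Tris. Absorbance was read at 515 nm; runs were in triplicate; IC50 was calculated, with fits of R2 0.8–1 accepted.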

MCF7 = test: Cytotoxicity against human MCF7 cells assessed as growth inhibition after 72 hrs by sulforhodamine B assay; assay type: functional, cell-based; procedure, shortened: as §1
[2] = Cytotoxicity against human HCT116 cells assessed as growth inhibition after 72 hrs by sulforhodamine B assay; assay type: functional, cell-based, HCT-116; procedure, shortened: as §1
HepG2 = test: Cytotoxicity against human HepG2 cells assessed as growth inhibition after 72 hrs by sulforhodamine B assay; assay type: functional, cell-based; procedure, shortened: as §1
[3] = Cytotoxicity against human Mahlavu cells assessed as growth inhibition after 72 hrs by sulforhodamine B assay; assay type: functional, cell-based; procedure, shortened: as §1
Huh-7 [4] = test: Induction of apoptosis in human HuH7 cells assessed as nuclear condensation at 10 uM after 48 hrs by Hoechst 33258 staining-based immunofluorescence microscopy; assay type: functional, cell-based
Procedure, shortened: (§2)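 Cells on coverslips were incubated overnight, then treated with 10 µM compound or DMSO for 48 h. They were washed in ice-cold PBS, fixed in cold methanol for 10 min, and stained with 1 µg/mL Hoechst 33258 for 5 min in the dark. Nuclei were examined by fluorescence microscopy with a 40x objective.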

[5] = Cytotoxicity against human SNU475 cells assessed as growth inhibition after 72 hrs by sulforhodamine B assay; assay type: functional, cell-based, SNU-475; procedure, shortened: as §1
[6] = Cytotoxicity against human FOCUS cells assessed as growth inhibition after 72 hrs by sulforhodamine B assay; assay type: functional, cell-based; procedure, shortened: as §1
Huh-7 [7] = test: Induction of apoptosis in human HuH7 cells assessed as horseshoe nuclear structure at 10 uM after 48 hrs by Hoechst 33258 staining-based immunofluorescence microscopy; assay type: functional, cell-based; procedure, shortened: as §2
Huh-7 [8] = test: Cytotoxicity against human HuH7 cells assessed as cell impedance at IC25 to IC100 measured every 30 mins for 72 hrs by RT-CES assay; assay type: functional, cell-based; settings: TDE = time-dependent effect
Procedure, shortened: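 Huh7 cells were seeded at 1000–5000 cells/well on electrode plates. […] Impedance was read as cell index every 10 min for the first 24 h, then every 30 min, over 72 h. Data were normalized to DMSO; inhibition (%) = [1 − (CI treated/CI DMSO)] × 100. Each experiment was run at least three times.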

[9] = Cytotoxicity against human Hep3B cells assessed as growth inhibition after 72 hrs by sulforhodamine B assay; assay type: functional, cell-based, Hep 3B2; procedure, shortened: as §1
Huh-7 [10] = test: Induction of cell cycle arrest in human HuH7 cells assessed as accumulation at subG1 phase at 10 uM after 24 to 48 hrs by propidium iodide staining based FACS analysis; assay type: functional
Procedure, shortened: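 Huh7 cells were seeded at 300,000 per 100-mm dish. After 24 h they were treated with 10 µM compound or DMSO for 24 h and 48 h. Cells were trypsinized, fixed in ice-cold 70% ethanol and stored at −20 °C. They were then stained with propidium iodide and cell-cycle distribution, including SubG1, was read by flow cytometry.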

[11] = Homo sapiens, Huh-7, 72 h, read-out: IC50
[12] = Homo sapiens, MCF7, 72 h, read-out: IC50
[13] = Homo sapiens, HCT-116, 72 h, read-out: IC50
[14] = Homo sapiens, HepG2, 72 h, read-out: IC50
[15] = Homo sapiens, Mahlavu, 72 h, read-out: IC50
[16] = Homo sapiens, SNU-475, 72 h, read-out: IC50
[17] = Homo sapiens, FOCUS, 72 h, read-out: IC50
[18] = Homo sapiens, Hep3B, 72 h, read-out: IC50

With `CC(C)Cc1ccc(C(C)c2nnc3n2N=C(c2ccc(Cl)cc2Cl)CS3)cc1` (configuration not stated) the IC50 [1, 11] was 7.5 µM, the IC50 (MCF7; [12]) was 11.8 µM and the IC50 [2, 13] was 11.1 µM.

For `CC(c1ccc(-c2ccccc2)c(F)c1)c1nnc2n1N=C(c1ccc(Br)cc1)CS2` (configuration not stated), the IC50 (HepG2; [14]) was 3.7 µM, the IC50 [3, 15] was 6.2 µM and the Activity (Huh-7 [4]) was “inactive”. For the same compound, the IC50 [5, 16] was 7 µM, the IC50 [6, 17] was 8.5 µM and the Activity (Huh-7 [7]) was “inactive”. The IC50 [1, 11] was 5 µM, the IC50 (MCF7; [12]) was 7.4 µM and the IC50 [2, 13] was 7.1 µM. For the same compound, the Activity (Huh-7 [8]) was “tde” and the IC50 [9, 18] was 1500 nM.

With `CC(C(=O)O)c1ccc(-c2ccccc2)c(F)c1` (configuration not stated) [FLURBIPROFEN] the IC50 (HepG2; hepg2) was “Not Active”, the IC50 ([3]; mahlavu) was “Not Active” and the IC50 ([5]; snu-475) was “Not Active”. For the same compound, the IC50 ([6]; focus) was “Not Active”, the IC50 ([1]; huh-7) was “Not Active” and the IC50 (MCF7; mcf7) was “Not Active”. For the same compound, the IC50 ([2]; hct-116) was “Not Active” and the IC50 ([9]; hep 3b2) was “Not Active”.

With `CC(C)Cc1ccc(C(C)C(=O)O)cc1` (configuration not stated) [IBUPROFEN] the IC50 (HepG2; hepg2) was “Not Active”, the IC50 ([3]; mahlavu) was “Not Active” and the IC50 ([5]; snu-475) was “Not Active”. The IC50 ([6]; focus) was “Not Active”, the IC50 [1, 11] was 37.2 µM and the IC50 (MCF7; mcf7) was “Not Active”. For the same compound, the IC50 ([2]; hct-116) was “Not Active” and the IC50 ([9]; hep 3b2) was “Not Active”.

For `CC(C)Cc1ccc(C(C)c2nnc3n2N=C(c2ccc(OC(F)(F)F)cc2)CS3)cc1` (configuration not stated), the IC50 (HepG2; [14]) was 9.7 µM, the IC50 [3, 15] was 9.1 µM and the Activity (Huh-7 [4]) was “Active”. For the same compound, the IC50 [5, 16] was 6.8 µM, the IC50 [6, 17] was 8.8 µM and the Activity (Huh-7 [7]) was “Active”. For the same compound, the IC50 [1, 11] was 3.6 µM, the IC50 (MCF7; [12]) was 1.1 µM and the IC50 [2, 13] was 3 µM. For the same compound, the Activity (Huh-7 [8]) was “tde” and the IC50 [9, 18] was 6400 nM.

For `CC(c1ccc(-c2ccccc2)c(F)c1)c1nnc2n1N=C(c1ccc(F)cc1)CS2` (configuration not stated), the IC50 (HepG2; [14]) was 5.1 µM, the IC50 [3, 15] was 7.4 µM and the Activity (Huh-7 [4]) was “Active”. The IC50 [5, 16] was 6.6 µM, the IC50 [6, 17] was 3.5 µM and the Activity (Huh-7 [7]) was “Active”. It also gave an IC50 [1, 11] of 4.9 µM, an IC50 (MCF7; [12]) of 8.1 µM and an IC50 [2, 13] of 10.5 µM. For the same compound, the Activity (Huh-7 [8]) was “tde” and the IC50 [9, 18] was 2600 nM.

In the case of `CC[C@@]1(O)C(=O)OCc2c1cc1n(c2=O)Cc2cc3ccccc3nc2-1` [CAMPTOTHECIN], the IC50 (HepG2; [14]) is reported as < 1 µM, the IC50 [3, 15] is reported as < 1 µM and the IC50 [5, 16] is reported as < 1 µM. The IC50 [6, 17] was < 1 µM, the IC50 [1, 11] was ≤ 0.1 µM and the IC50 (MCF7; [12]) was ≤ 0.1 µM. The IC50 [2, 13] was ≤ 0.1 µM and the IC50 [9, 18] was < 1000 nM.

`COc1ccc2cc(C(C)c3nnc4n3N=C(c3ccc(OC(F)(F)F)cc3)CS4)ccc2c1` (configuration not stated) gave an IC50 [1, 11] of 16 µM, an IC50 (MCF7; [12]) of 8.8 µM and an IC50 [2, 13] of 11.7 µM.

With `CC(c1ccc(-c2ccccc2)c(F)c1)c1nnc2n1N=C(c1ccc([N+](=O)[O-])cc1)CS2` (configuration not stated) the IC50 (HepG2; [14]) was 4.3 µM, the IC50 [3, 15] was 9.4 µM and the Activity (Huh-7 [4]) was “inactive”. For the same compound, the IC50 [5, 16] was 7.1 µM, the IC50 [6, 17] was 3.5 µM and the Activity (Huh-7 [7]) was “inactive”. For the same compound, the IC50 [1, 11] was 4.3 µM, the IC50 (MCF7; [12]) was 7.8 µM and the IC50 [2, 13] was 7.1 µM. The Activity (Huh-7 [8]) was “tde” and the IC50 [9, 18] was 2900 nM.

For `COc1ccc2cc(C(C)c3nnc4n3N=C(c3ccc(Cl)cc3)CS4)ccc2c1` (configuration not stated), the IC50 [1, 11] was 5.6 µM, the IC50 (MCF7; [12]) was 10.1 µM and the IC50 [2, 13] was 8.8 µM.

`CC(c1ccc(-c2ccccc2)c(F)c1)c1nnc2n1N=C(c1ccc(OC(F)(F)F)cc1)CS2` (configuration not stated) showed an IC50 [1, 11] of 8.4 µM, an IC50 (MCF7; [12]) of 4.8 µM and an IC50 [2, 13] of 5.4 µM.

With `CC(C)Cc1ccc(C(C)c2n[nH]c(=S)n2N)cc1` (configuration not stated) the IC50 (HepG2; hepg2) was “Not Active”, the IC50 [3, 15] was 16.2 µM and the IC50 [5, 16] was 11.7 µM. For the same compound, the IC50 ([6]; focus) was “Not Active”, the IC50 [1, 11] was 23 µM and the IC50 (MCF7; [12]) was 16.1 µM. It also gave an IC50 [2, 13] of 27.4 µM and an IC50 [9, 18] of 13100 nM.

Compound `COc1ccc2cc(C(C)c3nnc4n3N=C(c3ccc(C)cc3)CS4)ccc2c1` (configuration not stated) has an IC50 [1, 11] of 8.2 µM, an IC50 (MCF7; [12]) of 11 µM and an IC50 [2, 13] of 10.2 µM.

With `CC(C)Cc1ccc(C(C)c2nnc3n2N=C(c2ccc([N+](=O)[O-])cc2)CS3)cc1` (configuration not stated) the IC50 ([1]; huh-7) was “Not Active”, the IC50 (MCF7; mcf7) was “Not Active” and the IC50 ([2]; hct-116) was “Not Active”.

For `COc1ccc(C2=Nn3c(nnc3C(C)c3ccc(-c4ccccc4)c(F)c3)SC2)cc1` (configuration not stated), the IC50 (HepG2; [14]) was 4.2 µM, the IC50 [3, 15] was 5.8 µM and the Activity (Huh-7 [4]) was “Active”. The IC50 [5, 16] was 6.7 µM, the IC50 [6, 17] was 4.4 µM and the Activity (Huh-7 [7]) was “Active”. For the same compound, the Activity (Huh-7 [10]) was “Active”, the IC50 [1, 11] was 4.3 µM and the IC50 (MCF7; [12]) was 2.6 µM. For the same compound, the IC50 [2, 13] was 4.4 µM, the Activity (Huh-7 [8]) was “tde” and the IC50 [9, 18] was 3500 nM.

`Cc1ccc(C2=Nn3c(nnc3C(C)c3ccc(-c4ccccc4)c(F)c3)SC2)cc1` (configuration not stated) gave an IC50 [1, 11] of 7.2 µM, an IC50 (MCF7; [12]) of 5 µM and an IC50 [2, 13] of 4.8 µM.

With `COc1ccc2cc(C(C)c3nnc4n3N=C(c3ccccc3)CS4)ccc2c1` (configuration not stated) the IC50 [1, 11] was 5.7 µM, the IC50 (MCF7; [12]) was 11.7 µM and the IC50 [2, 13] was 8.9 µM.
